Published values of several laboratories.
Each line is one published result; the experiments were not run side by side.
Cell line: A549

CCCCC[C@H](O)CC(=O)CCc1ccc(O)c(OC)c1
IC50 (cell growth or viability, SRB): 208 µM

Cc1ccc(C)n1-c1ccc(-c2nnc(-c3ccc(Br)cc3)[nH]2)cc1
IC50 (cell growth or viability, MTT; 72 h): 225 µM

C=C(Cl)C(=O)Nc1cc(Nc2nc(N3CCSCC3)c3sccc3n2)c(OC)cc1N(C)CCN(C)C
IC50 (cell growth or viability, MTT): 0.098 µM

COc1ccnc(COc2ccc(NC(=O)Nc3ccc(F)cc3)cc2)c1OC
IC50 (cell growth or viability, MTT; 72 h): 23.3 µM

Cc1nc(Nc2ncc(C(=O)Nc3c(C)cccc3Cl)s2)cc(N2CCN(CCO)CC2)n1
IC50 (cell growth or viability, MTT; 48 h): 11.8 µM

COc1cccc(/C=C2\SC(=S)N(CC(=O)Nc3ccccc3)C2=O)c1
IC50 (cell growth or viability, MTT): 32 µM

CCNC(=O)NNC(=O)c1ccc(Nc2nccc(-c3ccc(Cl)cc3)n2)cc1
IC50 (cell growth or viability, MTT; 24 h): > 40 µM

CC1=C(O)C(=O)C=C2C1=CC=C1[C@@]2(C)CC[C@@]2(C)[C@@H]3C[C@](C)(C(=O)OCCO)CC[C@]3(C)CC[C@]12C
IC50 (cell growth or viability, MTT; 48 h): 3.19 µM

CC(C)Cc1ccc(-c2nn(-c3ccc(S(C)(=O)=O)cc3)cc2/C=N\N=C2/NC(=O)CS2)cc1
IC50 (cell growth or viability, MTT; 48 h): 3.44 µM

COc1cc(-c2nc(C(=O)Nc3nnc(-c4cc5ccccc5n4C)s3)cc3c2[nH]c2ccccc23)cc(OC)c1OC
IC50 (cell growth or viability, MTT; 72 h): 7.85 µM

CCN(CC)C/C=N/NC(=O)Nc1cc2c(Nc3ccc(F)c(Cl)c3)ncnc2cc1OC
IC50 (cell growth or viability, MTT; 72 h): 6.19 µM

COc1ccccc1/C=C/CNCC(O)COc1ccc2[nH]ccc2c1 (centres unmarked)
IC50 (cell growth or viability, CCK-8; 72 h): 25.4 µM

CC(C)=CCC[C@](C)(O)[C@H]1CC[C@]2(C)[C@@H]1[C@H](O)C[C@@H]1[C@@]3(C)CC[C@H](O[C@@H]4O[C@H](CO)[C@@H](O)[C@H](O)[C@H]4O[C@@H]4O[C@H](CO)[C@@H](O)[C@H](O)[C@H]4O)C(C)(C)[C@@H]3CC[C@]12C
IC50 (cell growth or viability, MTT; 72 h): > 100 µM

C=CC(=O)Nc1cc(Nc2nc(N3CCc4sccc4C3)c3cccnc3n2)c(OC)cc1N1CCOCC1
IC50 (cell growth or viability, MTT): > 50 µM

COc1c(C)c(OS(=O)(=O)c2ccc3ccccc3c2)c(C)c(OS(=O)(=O)c2ccc3ccccc3c2)c1C(=O)/C=C/c1ccccc1
IC50 (cell growth or viability, SRB; 72 h): > 50 µM

COC1=C2C[C@@H](C)C[C@H](OC)[C@H](O)[C@@H](C)/C=C(\C)[C@H](OC(N)=O)[C@@H](OC)/C=C\C=C(/C)C(=O)NC(=CC1=O)C2=O
IC50 (cell growth or viability, SRB; 72 h): 0.3 µM

O=c1[nH]cc(S(=O)(=O)Nc2cccc(-c3nnc(-c4cccc(Cl)c4)o3)c2)c(=O)[nH]1
IC50 (cell growth or viability, MTT; 24 h): 0.78 µM

Nc1ccc(Cl)c[n+]1[Pt-2]([Cl])([Cl])[n+]1cc(Cl)ccc1N
IC50 (cell growth or viability, MTT; 24 h): 8.6 µM

CCc1c2c(nc3ccc(OC(=O)N4CCC(N5CCCCC5)CC4)cc13)-c1cc3c(c(=O)n1C2)COC(=O)[C@]3(O)CC
IC50 (cell growth or viability, SRB; 72 h): 9.5 µM

O=C(N/N=C/c1cccn1CCCN1CCCCC1)Nc1cc2c(Nc3ccc(F)c(Cl)c3)ncnc2cc1O[C@H]1CCOC1
IC50 (cell growth or viability, MTT; 72 h): 2.44 µM

COc1ccnc(COc2ccc(NC(=O)Nc3cc(F)cc(F)c3)cc2)c1OC
IC50 (cell growth or viability, MTT; 72 h): 17.3 µM

O=C1Nc2ccc(F)cc2/C1=N/NC(=O)c1cc2ccccc2[nH]1
IC50 (cell growth or viability): > 30 µM

CCn1c(-c2nnc(NC(=O)c3cc4c([nH]c5ccccc54)c(-c4ccc(OC)cc4)n3)s2)cc2ccccc21
IC50 (cell growth or viability, MTT; 72 h): 14.2 µM

O=C(N/N=C/CN1CCOCC1)Nc1cc2c(Nc3ccc(F)c(Cl)c3)ncnc2cc1O[C@H]1CCOC1
IC50 (cell growth or viability, MTT; 72 h): 5.62 µM

O=C(/N=c1\scc(-c2ccccc2)n1C1CCCCC1)c1ccc2ccccc2c1
IC50 (cell growth or viability; 48 h): 16.4 µM

NNc1nc(Nc2ccccc2)nc(Nc2ccc(Br)cc2)n1
IC50 (cell growth or viability, SRB; 72 h): > 30 µM

c1ccc2cc(-c3nnc(NC4CCCCC4)[nH]3)ccc2c1
IC50 (cell growth or viability; 48 h): 1.22 µM

O=C(NNC(=O)c1ccc(Nc2nccc(-c3ccc(Cl)cc3)n2)cc1)NC1CCCCC1
IC50 (cell growth or viability, MTT; 24 h): > 40 µM

Oc1ncnc2cc(Nc3nc(-c4ccc(F)cc4)cs3)ccc12
IC50 (cell growth or viability, MTT): 19 µM

C=CC(=O)Nc1cc(Nc2nc(N3CCc4sccc4C3)c3cccnc3n2)c(OC)cc1N(C)CCN(C)C
IC50 (cell growth or viability, MTT): 21.9 µM

COc1ccccc1/C=C/CNCC(O)COc1cccc2c1[nH]c1ccccc12 (centres unmarked)
IC50 (cell growth or viability, CCK-8; 72 h): 11.2 µM

COc1ccc(/C=C/C(=O)C(=Cc2ccc(F)cc2)C(=O)/C=C/c2ccc(OC)c(OC)c2)cc1OC
IC50 (colony formation; 9 days): < 0.2 µM

Cc1ccc(NC(=O)CSc2nnc(Cn3cnc4c3c(=O)n(C)c(=O)n4C)n2-c2ccccc2)cc1C
IC50 (cell growth or viability, MTT): 198 µM

COc1cc(N(C)CCN(C)C)c(NC(=O)C=C(C)C)cc1Nc1nc(N2CCc3sccc3C2)c2sccc2n1
IC50 (cell growth or viability, MTT): 27.9 µM

COc1cc2ncnc(Nc3ccc(F)c(Cl)c3)c2cc1NC(=O)N/N=C/c1cccn1CCN1CCN(C)CC1
IC50 (cell growth or viability, MTT; 72 h): 2.34 µM

C#Cc1cccc(Nc2ncnc3cc(OCCOC)c(OCCOC)cc23)c1
IC50 (cell growth or viability, MTT): 19.4 µM

O=C(NC(=S)NCc1ccccc1)c1ccc2ccccc2c1
IC50 (cell growth or viability; 48 h): 5.53 µM

CC1=C(O)C(=O)C=C2C1=CC=C1[C@@]2(C)CC[C@@]2(C)[C@@H]3C[C@](C)(C(=O)OCCCCCCCO)CC[C@]3(C)CC[C@]12C
IC50 (cell growth or viability, MTT; 48 h): > 100 µM

CN1CCN(C/C=N/NC(=O)Nc2cc3c(Nc4ccc(F)c(Cl)c4)ncnc3cc2O[C@H]2CCOC2)CC1
IC50 (cell growth or viability, MTT; 72 h): 4.34 µM

COc1ccccc1/C=C/CNCC(O)COc1cccc2[nH]ccc12 (centres unmarked)
IC50 (cell growth or viability, CCK-8; 72 h): 26.9 µM

Cc1c(OCC(F)(F)F)ccnc1COc1ccc(NC(=O)Nc2ccc(Cl)cc2)cc1
IC50 (cell growth or viability, MTT; 72 h): 2.39 µM
